Tests used:
[1] = molecular target: Matrix metalloproteinase-14 (Homo sapiens, UniProt P50281); assay: Binding affinity against matrix metalloprotease-14 MTI-MMP.
Procedure, shortened: (§1)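 Catalytic domains of human MMP-14 and MMP-7 were expressed in E. coli BL21 DE3 pLysS. Buffer 50 mM Tris/HCl pH 6.8, 10 mM CaCl2, 25 °C; 0.2–5 nM enzyme; 6 µM Mca-Pro-Leu-Gly-Leu-Dpa-Ala-Arg-NH2 read by fluorescence (ex 340, em 400 nm) for 30 min. Km: MMP-14 21, MMP-7 67 µM. Five inhibitor concentrations in triplicate; Ki by Horovitz–Levitski method.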

Neutrophil collagenase = Neutrophil collagenase (Homo sapiens, UniProt P22894); assay: Inhibition of matrix metalloprotease-8
Procedure, shortened: (§2)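 Full-length human pro-MMP-2, -9 and -8 were expressed in NSO myeloma cells and activated with 4-aminophenylmercuric acetate just before use. Run at 25 °C in 50 mM Tris/HCl pH 6.8, 10 mM CaCl2, with 0.2–5 nM enzyme and 6 µM Mca-Pro-Leu-Gly-Leu-Dpa-Ala-Arg-NH2; fluorescence 340/400 nm, 30 min. Km: MMP-2 49, MMP-9 14, MMP-8 61 µM. Triplicate, five inhibitor levels; Ki by Horovitz–Levitski.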

[2] = molecular target: 72 kDa type IV collagenase (Homo sapiens, UniProt P08253); assay: Binding affinity against matrix metalloprotease-2 (gelatinase-A).; procedure, shortened: as §2
Matrilysin = molecular target: T1, Matrilysin (Homo sapiens, UniProt P09237); assay: Inhibition of Matrix metalloprotease-7 Matrilysin; procedure, shortened: as §1
T1 sequence (P09237 whole entry): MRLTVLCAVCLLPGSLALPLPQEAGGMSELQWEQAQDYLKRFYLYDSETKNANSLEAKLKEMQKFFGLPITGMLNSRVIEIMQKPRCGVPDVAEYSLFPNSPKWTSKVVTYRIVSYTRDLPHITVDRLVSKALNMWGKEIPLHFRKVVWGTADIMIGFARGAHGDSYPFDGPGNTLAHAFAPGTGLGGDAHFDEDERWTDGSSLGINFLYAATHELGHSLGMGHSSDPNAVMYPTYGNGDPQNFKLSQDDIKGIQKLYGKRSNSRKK

Interstitial collagenase = molecular target: T2, Interstitial collagenase (Homo sapiens, UniProt P03956); assay: Inhibition of matrix metalloprotease-1
T2 sequence (P03956 whole entry): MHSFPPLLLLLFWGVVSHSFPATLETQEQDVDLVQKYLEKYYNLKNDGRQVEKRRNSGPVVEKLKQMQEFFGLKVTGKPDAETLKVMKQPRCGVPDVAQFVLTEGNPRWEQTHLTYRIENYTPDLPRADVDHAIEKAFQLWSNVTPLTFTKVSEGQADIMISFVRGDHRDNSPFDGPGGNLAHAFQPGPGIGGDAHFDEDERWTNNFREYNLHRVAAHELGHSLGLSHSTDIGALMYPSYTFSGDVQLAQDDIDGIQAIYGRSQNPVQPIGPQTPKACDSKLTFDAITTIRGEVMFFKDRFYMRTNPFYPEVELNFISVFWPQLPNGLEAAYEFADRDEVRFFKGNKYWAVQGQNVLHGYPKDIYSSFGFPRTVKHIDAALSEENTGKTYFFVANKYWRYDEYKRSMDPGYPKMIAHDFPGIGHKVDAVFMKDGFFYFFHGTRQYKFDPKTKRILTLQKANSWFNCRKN
Procedure, shortened: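 Human full-length pro-MMP-1 was expressed in NSO myeloma cells and activated just before use with trypsin (10 µg/mL, 25 min, 25 °C), then BPTI (100 µg/mL). Assay: 50 mM Tris/HCl pH 6.8, 10 mM CaCl2, 25 °C, 0.2–5 nM enzyme, 6 µM Mca-Pro-Leu-Gly-Leu-Dpa-Ala-Arg-NH2, fluorescence 340/400 nm over 30 min. Km 100 µM. Triplicate inhibition at five concentrations (20–80% range) gave Ki by the Horovitz–Levitski method.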

Stromelysin-3 = molecular target: T3, Stromelysin-3 (Mus musculus, UniProt Q02853); assay: Binding affinity against matrix metalloprotease-11.
T3 sequence (Q02853 whole entry): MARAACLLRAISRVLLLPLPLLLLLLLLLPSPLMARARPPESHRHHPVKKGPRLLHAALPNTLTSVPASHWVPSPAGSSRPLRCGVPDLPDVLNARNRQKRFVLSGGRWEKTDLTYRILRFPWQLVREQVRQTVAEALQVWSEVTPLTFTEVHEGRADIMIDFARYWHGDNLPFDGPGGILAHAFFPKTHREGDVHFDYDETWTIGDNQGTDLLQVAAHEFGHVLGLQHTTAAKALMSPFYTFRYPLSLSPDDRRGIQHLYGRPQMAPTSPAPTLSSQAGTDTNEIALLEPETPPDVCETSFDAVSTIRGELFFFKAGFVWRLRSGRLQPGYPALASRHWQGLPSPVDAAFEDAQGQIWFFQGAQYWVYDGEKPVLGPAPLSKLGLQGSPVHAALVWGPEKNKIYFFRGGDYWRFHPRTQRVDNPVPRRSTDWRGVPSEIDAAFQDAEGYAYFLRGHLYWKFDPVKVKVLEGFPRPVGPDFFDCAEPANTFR
Procedure, shortened: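 Mouse MMP-11 catalytic domain from E. coli BL21 DE3 pLysS, assayed in stirred quartz cuvettes in 50 mM Tris/HCl pH 6.8, 10 mM CaCl2 at 25 °C. Substrate was Mca-Pro-Leu-Ala-Cys(OMeBn)-Trp-Ala-Arg-Dpa-NH2 (Km 0.2 µM), with fluorescence read-out. Percent inhibition was measured in triplicate at five concentrations (20–80% range), and Ki was derived by the Horovitz–Levitski method.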

[3] = molecular target: Matrix metalloproteinase-9 (Homo sapiens, UniProt P14780); assay: Binding affinity against matrix metalloprotease-9 (gelatinase-B).; procedure, shortened: as §2
Sequence of Matrix metalloproteinase-9 (P14780 whole entry): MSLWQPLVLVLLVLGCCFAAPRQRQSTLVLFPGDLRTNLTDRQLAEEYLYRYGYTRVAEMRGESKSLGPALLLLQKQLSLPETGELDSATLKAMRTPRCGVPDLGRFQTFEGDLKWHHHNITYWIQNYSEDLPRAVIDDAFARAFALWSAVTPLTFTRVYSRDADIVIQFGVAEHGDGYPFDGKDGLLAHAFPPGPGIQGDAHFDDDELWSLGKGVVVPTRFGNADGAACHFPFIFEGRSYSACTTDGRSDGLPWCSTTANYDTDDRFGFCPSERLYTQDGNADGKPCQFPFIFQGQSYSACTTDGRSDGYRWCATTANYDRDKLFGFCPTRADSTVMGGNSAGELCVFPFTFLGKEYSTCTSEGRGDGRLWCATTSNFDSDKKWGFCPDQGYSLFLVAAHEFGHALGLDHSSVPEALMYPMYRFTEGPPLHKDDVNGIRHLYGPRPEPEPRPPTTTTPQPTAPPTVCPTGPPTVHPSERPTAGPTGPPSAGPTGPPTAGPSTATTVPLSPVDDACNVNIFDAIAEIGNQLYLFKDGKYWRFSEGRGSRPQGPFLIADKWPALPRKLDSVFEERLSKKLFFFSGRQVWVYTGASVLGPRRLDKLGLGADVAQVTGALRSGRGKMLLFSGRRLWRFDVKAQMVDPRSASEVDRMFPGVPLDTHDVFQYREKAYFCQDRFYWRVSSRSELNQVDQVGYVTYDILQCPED

Sequence of 72 kDa type IV collagenase (P08253 whole entry): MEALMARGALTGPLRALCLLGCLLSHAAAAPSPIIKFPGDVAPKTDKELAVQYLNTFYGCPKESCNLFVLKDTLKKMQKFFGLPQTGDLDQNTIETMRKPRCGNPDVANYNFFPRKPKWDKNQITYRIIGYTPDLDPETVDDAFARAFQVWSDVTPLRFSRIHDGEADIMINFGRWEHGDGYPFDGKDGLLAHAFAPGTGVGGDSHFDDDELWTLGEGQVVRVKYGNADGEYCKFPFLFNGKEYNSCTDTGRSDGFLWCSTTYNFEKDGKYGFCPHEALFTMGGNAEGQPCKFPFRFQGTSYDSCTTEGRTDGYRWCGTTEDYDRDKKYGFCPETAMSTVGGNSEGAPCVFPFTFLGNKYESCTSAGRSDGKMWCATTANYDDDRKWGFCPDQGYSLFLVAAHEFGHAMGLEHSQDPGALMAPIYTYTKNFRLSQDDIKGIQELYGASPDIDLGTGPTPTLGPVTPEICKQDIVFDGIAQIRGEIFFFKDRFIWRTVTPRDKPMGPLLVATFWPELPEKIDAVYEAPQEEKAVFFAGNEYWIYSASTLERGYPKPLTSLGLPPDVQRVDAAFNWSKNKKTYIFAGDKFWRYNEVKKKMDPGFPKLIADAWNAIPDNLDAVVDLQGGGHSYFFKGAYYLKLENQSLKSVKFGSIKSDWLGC
Sequence of Neutrophil collagenase (P22894 whole entry): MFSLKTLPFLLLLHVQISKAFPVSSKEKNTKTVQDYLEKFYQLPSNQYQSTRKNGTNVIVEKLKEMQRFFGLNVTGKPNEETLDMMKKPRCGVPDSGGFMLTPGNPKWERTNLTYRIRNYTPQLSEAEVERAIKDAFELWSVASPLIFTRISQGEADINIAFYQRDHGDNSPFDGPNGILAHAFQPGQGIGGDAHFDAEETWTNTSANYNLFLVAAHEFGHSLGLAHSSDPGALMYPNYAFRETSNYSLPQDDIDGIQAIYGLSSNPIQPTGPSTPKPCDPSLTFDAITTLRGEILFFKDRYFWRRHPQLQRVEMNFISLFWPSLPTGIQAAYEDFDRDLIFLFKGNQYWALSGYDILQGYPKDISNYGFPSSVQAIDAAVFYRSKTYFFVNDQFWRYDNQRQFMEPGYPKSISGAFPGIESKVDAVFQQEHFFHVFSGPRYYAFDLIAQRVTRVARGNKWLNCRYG

Compound: NC(=O)C(Cc1c[nH]c2ccccc12)NC(=O)C(CCCc1ccccc1)CP(=O)(O)C(Cc1ccccc1)NC(=O)c1ccc2ccccc2n1 (configuration not stated)
- Ki [1]: 60 nM
- Ki (Neutrophil collagenase): 5 nM
- Ki [2]: 19 nM
- Ki (Matrilysin): 370 nM
- Ki (Interstitial collagenase): 340 nM
- Ki (Stromelysin-3): 4.2 nM
- Ki [3]: 13 nM

Reference: ChEMBL document CHEMBL1132299, “Phosphinic pseudo-tripeptides as potent inhibitors of matrix metalloproteinases: a structure-activity study” (J Med Chem, 1999)
